According to ChEMBL document CHEMBL3098079, “Discovery of hybrid Hsp90 inhibitors and their anti-neoplastic effects against gefitinib-resistant non-small cell lung cancer (NSCLC)” (2014):
Blank lines part the entries; values can stand above or below the compound they belong to. Activity calls are given as the source filed them. No cut-off for these calls is given here.

Assays:
[1] = system: NCI-H1975; test: Antiproliferative activity against gefitinib-resistant human NCI-H1975 cells after 1 to 3 days by MTS assay; type: functional
Outline: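 H1975 (gefitinib-resistant NSCLC, T790M/L858R EGFR) cells exposed to compound at a range of concentrations; viability read by MTS assay at 1, 2 and 3 days of treatment. Data given as mean ± SD, n = 4.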

[2] = biological target: Heat shock protein HSP 90-beta (Homo sapiens) (UniProt P08238); test: Inhibition of HSP90 in gefitinib-resistant human NCI-H1975 cells assessed as transcriptional upregulation of Hsp70 after 24 hrs by Western blot method; type: cell-based
Outline: (§1)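 Dose-response immunoblotting: H1975 cells incubated 24 h with increasing compound concentrations, then lysates probed by Western blot for Hsp90 clients (EGFR, Her2, Met, Akt), downstream signaling proteins and Hsp70. Geldanamycin (1 μM) positive control; DMSO negative control.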

[3] = biological target: Heat shock protein HSP 90-beta (Homo sapiens) (UniProt P08238); test: Inhibition of HSP90 in gefitinib-resistant human NCI-H1975 cells assessed as downregulation of Tyr1068 phosphorylated EGFR level at 1 to 100 uM after 24 hrs by Western blot method; type: cell-based; outline: as §1
[4] = biological target: Heat shock protein HSP 90-beta (Homo sapiens) (UniProt P08238); test: Inhibition of HSP90 in gefitinib-resistant human NCI-H1975 cells assessed as degradation of AKT at 40 uM after 24 hrs by Western blot method; type: cell-based
Outline: (§2)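 H1975 cells treated 24 h with each compound at 40 μM; Hsp90 client proteins and Hsp70 probed by Western blot. Geldanamycin (1 μM) as positive control, DMSO as negative control.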

[5] = biological target: Heat shock protein HSP 90-beta (Homo sapiens) (UniProt P08238); test: Inhibition of HSP90 in gefitinib-resistant human NCI-H1975 cells assessed as degradation of MET at 40 uM after 24 hrs by Western blot method; type: cell-based; outline: as §2
[6] = biological target: Heat shock protein HSP 90-beta (Homo sapiens) (UniProt P08238); test: Inhibition of HSP90 in gefitinib-resistant human NCI-H1975 cells assessed as degradation of EGFR after 24 hrs by Western blot method; type: cell-based; outline: as §1
[7] = biological target: Heat shock protein HSP 90-beta (Homo sapiens) (UniProt P08238); test: Inhibition of HSP90 in gefitinib-resistant human NCI-H1975 cells assessed as degradation of MET after 24 hrs by Western blot method; type: cell-based; outline: as §1
[8] = biological target: Heat shock protein HSP 90-beta (Homo sapiens) (UniProt P08238); test: Inhibition of HSP90 in gefitinib-resistant human NCI-H1975 cells assessed as transcriptional upregulation of Hsp70 at 40 uM after 24 hrs by Western blot method; type: cell-based; outline: as §2
[9] = system: NCI-H1975; test: Downregulation of ERK1/2 in gefitinib-resistant human NCI-H1975 cells at 1 to 100 uM after 24 hrs by Western blot method; type: functional, cell-based; outline: as §1
[10] = biological target: Heat shock protein HSP 90-beta (Homo sapiens) (UniProt P08238); test: Inhibition of HSP90 in gefitinib-resistant human NCI-H1975 cells assessed as downregulation of Thr202/Tyr204 phosphorylated ERK1/2 level at 1 to 100 uM after 24 hrs by Western blot method; type: cell-based; outline: as §1
[11] = biological target: Heat shock protein HSP 90-beta (Homo sapiens) (UniProt P08238); test: Inhibition of HSP90 in gefitinib-resistant human NCI-H1975 cells assessed as downregulation of Ser473 phosphorylated AKT level at 1 to 100 uM after 24 hrs by Western blot method; type: cell-based; outline: as §1
[12] = biological target: Heat shock protein HSP 90-beta (Homo sapiens) (UniProt P08238); test: Inhibition of HSP90 in gefitinib-resistant human NCI-H1975 cells assessed as degradation of HER2 at 40 uM after 24 hrs by Western blot method; type: cell-based; outline: as §2
[13] = biological target: Heat shock protein HSP 90-beta (Homo sapiens) (UniProt P08238); test: Inhibition of HSP90 in gefitinib-resistant human NCI-H1975 cells assessed as degradation of AKT after 24 hrs by Western blot method; type: cell-based; outline: as §1
[14] = biological target: Heat shock protein HSP 90-beta (Homo sapiens) (UniProt P08238); test: Inhibition of HSP90 in gefitinib-resistant human NCI-H1975 cells assessed as degradation of EGFR at 40 uM after 24 hrs by Western blot method; type: cell-based; outline: as §2
[15] = biological target: Heat shock protein HSP 90-beta (Homo sapiens) (UniProt P08238); test: Inhibition of HSP90 in gefitinib-resistant human NCI-H1975 cells assessed as degradation of HER2 after 24 hrs by Western blot method; type: cell-based; outline: as §1

Sequence of Heat shock protein HSP 90-beta (Homo sapiens) (P08238 whole entry): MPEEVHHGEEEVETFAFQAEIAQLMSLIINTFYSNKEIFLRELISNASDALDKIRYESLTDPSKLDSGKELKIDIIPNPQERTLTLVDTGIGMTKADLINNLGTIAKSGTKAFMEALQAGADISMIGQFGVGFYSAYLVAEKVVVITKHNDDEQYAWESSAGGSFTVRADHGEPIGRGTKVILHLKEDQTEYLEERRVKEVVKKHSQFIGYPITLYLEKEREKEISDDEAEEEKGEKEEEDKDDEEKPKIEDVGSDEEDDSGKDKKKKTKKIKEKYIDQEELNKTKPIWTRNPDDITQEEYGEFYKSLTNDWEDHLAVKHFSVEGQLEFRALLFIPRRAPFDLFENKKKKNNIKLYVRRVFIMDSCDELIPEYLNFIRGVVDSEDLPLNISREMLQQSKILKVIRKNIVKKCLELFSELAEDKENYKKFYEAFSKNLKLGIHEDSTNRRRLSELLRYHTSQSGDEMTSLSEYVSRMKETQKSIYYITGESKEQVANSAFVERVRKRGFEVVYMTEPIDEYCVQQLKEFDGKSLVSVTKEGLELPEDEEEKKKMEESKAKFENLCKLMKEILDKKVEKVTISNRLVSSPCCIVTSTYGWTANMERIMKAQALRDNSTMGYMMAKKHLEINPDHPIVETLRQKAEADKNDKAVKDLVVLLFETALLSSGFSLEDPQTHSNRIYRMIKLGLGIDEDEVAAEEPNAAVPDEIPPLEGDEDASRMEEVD

Compound: CCCCn1c(Cc2cc(OC)c(OC)c(OC)c2)nc2c(N)ncnc21
GI50 [1]: 50 µM

Compound: O=C(/C=C/c1ccc(O)cc1O)c1cc(Cl)c(O)cc1O
inhibition [1]: Dose-dependent effect

Compound: COc1ccc(/C=C/C(=O)c2cc(Cl)c(O)cc2O)c(OC)c1
inhibition [1]: Dose-dependent effect

Second part, led by results:

GI50 [1]: 1 µM
Compound: CCNC(=O)c1n[nH]c(-c2cc(Cl)c(O)cc2O)c1-c1ccc(OC)cc1

GI50 [1]: 48 µM | inhibition [2]: Dose-dependent effect | inhibition [3]: Active | inhibition [4]: Active | inhibition [5]: Active | inhibition [6]: Dose-dependent effect | inhibition [7]: Dose-dependent effect | inhibition [8]: Active | inhibition [10]: Active | inhibition [11]: Active | inhibition [12]: Active | inhibition [13]: Dose-dependent effect | inhibition [14]: Active | inhibition [15]: Dose-dependent effect
Compound: COc1cc(/C=C/C(=O)c2cc(Cl)c(O)cc2O)cc(OC)c1OC
inhibition [1]: Dose-dependent effect | Activity [9]: inactive
